Measurements taken from ChEMBL document CHEMBL4325893, “Synthesis and antibacterial profiles of targeted triclosan derivatives” (2019).
≈ marks a conversion by molar mass, not a printed value.

Assays:
Aeromonas hydrophila = experiment: Antibacterial activity against Aeromonas hydrophila OCC 778 after 18 hrs; assay type: functional; settings: OCC 778, 18 h
In short: (§1)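 Broth microdilution in Nutrient Broth No. 2; stocks in ethanol diluted to 0.01–128 µg/ml (triclosan) or 0.25–256 µg/ml (glycosides). Overnight 37 °C NB2 cultures diluted 1 in 10^4 in saline and added to the dilutions. Incubation at 37 °C with agitation, OD read every 15 min; MIC is the lowest concentration preventing any OD rise after 18 h.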

Citrobacter freundii [1] = experiment: Antibacterial activity against Citrobacter freundii OCC 851 after 18 hrs; assay type: functional; settings: OCC 851, 18 h; in short: as §1
Cronobacter sakazakii = experiment: Antibacterial activity against Cronobacter sakazakii 29544 after 18 hrs; assay type: functional; settings: Cronobacter sakazakii, 29544, 18 h; in short: as §1
Klebsiella aerogenes [2] = experiment: Antibacterial activity against Enterobacter aerogenes ATCC 13048 after 18 hrs; assay type: functional; settings: ATCC 13048, 18 h; in short: as §1
[3] = Antibacterial activity against Enterobacter cloacae ATCC 13047 after 18 hrs; assay type: functional, Enterobacter cloacae subsp. cloacae; settings: ATCC 13047, 18 h; in short: as §1
Escherichia coli [4] = experiment: Antibacterial activity against Escherichia coli ATCC 8739 after 18 hrs; assay type: functional; settings: ATCC 8739, 18 h; in short: as §1
Escherichia coli [5] = experiment: Antibacterial activity against Escherichia coli ATCC 10536 after 18 hrs; assay type: functional; settings: ATCC 10536, 18 h; in short: as §1
Escherichia coli [6] = experiment: Antibacterial activity against Escherichia coli ATCC 11775 after 18 hrs; assay type: functional; in short: as §1
Escherichia coli [7] = experiment: Antibacterial activity against Escherichia coli ATCC 25922 after 18 hrs; assay type: functional; settings: ATCC 25922, 18 h; in short: as §1
Escherichia coli [8] = experiment: Antibacterial activity against Escherichia coli ATCC 35218 after 18 hrs; assay type: functional; settings: ATCC 35218, 18 h; in short: as §1
Escherichia coli [9] = experiment: Antibacterial activity against Escherichia coli 700728 after 18 hrs; assay type: functional; settings: Escherichia coli, 700728, 18 h; in short: as §1
Escherichia coli [10] = experiment: Antibacterial activity against Escherichia coli NCTC 13216 after 18 hrs; assay type: functional; settings: NCTC 13216, 18 h; in short: as §1
Escherichia coli [11] = experiment: Antibacterial activity against Escherichia coli OCC 122 after 18 hrs; assay type: functional; settings: OCC 122, 18 h; in short: as §1
Escherichia hermannii = experiment: Antibacterial activity against Escherichia hermannii 33650 after 18 hrs; assay type: functional; settings: Atlantibacter hermannii, 33650, 18 h; in short: as §1
Hafnia alvei = experiment: Antibacterial activity against Hafnia alvei 13337 after 18 hrs; assay type: functional; settings: Hafnia alvei, 13337, 18 h; in short: as §1
Klebsiella aerogenes [12] = experiment: Antibacterial activity against Klebsiella aerogenes NCTC 8167 after 18 hrs; assay type: functional; settings: NCTC 8167, 18 h; in short: as §1
Klebsiella pneumoniae [13] = experiment: Antibacterial activity against Klebsiella pneumoniae ATCC 10031 after 18 hrs; assay type: functional; settings: ATCC 10031, 18 h; in short: as §1
Proteus mirabilis = experiment: Antibacterial activity against Proteus mirabilis ATCC 12453 after 18 hrs; assay type: functional; settings: ATCC 12453, 18 h; in short: as §1
Proteus vulgaris = experiment: Antibacterial activity against Proteus vulgaris OCC 195 after 18 hrs; assay type: functional; settings: OCC 195, 18 h; in short: as §1
Pseudomonas aeruginosa = experiment: Antibacterial activity against Pseudomonas aeruginosa ATCC 27853 after 18 hrs; assay type: functional; settings: ATCC 27853, 18 h; in short: as §1
Klebsiella pneumoniae [14] = experiment: Antibacterial activity against Klebsiella pneumoniae ATCC 13883 after 18 hrs; assay type: functional; settings: ATCC 13883, 18 h; in short: as §1
Citrobacter freundii [15] = experiment: Antibacterial activity against Citrobacter freundii 8090 after 18 hrs; assay type: functional; settings: Citrobacter freundii, 8090, 18 h; in short: as §1
Serratia marcescens = experiment: Antibacterial activity against Serratia marcescens OCC 217 after 18 hrs; assay type: functional; settings: OCC 217, 18 h; in short: as §1
Bacillus cereus = experiment: Antibacterial activity against Bacillus cereus ATCC 14579 after 18 hrs; assay type: functional; settings: ATCC 14579, 18 h; in short: as §1
Bacillus subtilis = experiment: Antibacterial activity against Bacillus subtilis NCTC 10073 after 18 hrs; assay type: functional; settings: NCTC 10073, 18 h; in short: as §1
Enterococcus faecalis [16] = experiment: Antibacterial activity against Enterococcus faecalis ATCC 29212 after 18 hrs; assay type: functional; settings: ATCC 29212, 18 h; in short: as §1
Enterococcus faecalis [17] = experiment: Antibacterial activity against Enterococcus faecalis ATCC 33186 after 18 hrs; assay type: functional; settings: ATCC 33186, 18 h; in short: as §1
Enterococcus faecium = experiment: Antibacterial activity against Enterococcus faecium ATCC 19434 after 18 hrs; assay type: functional; settings: ATCC 19434, 18 h; in short: as §1

Molecule `OC[C@H]1O[C@H](Oc2cc(Cl)ccc2Oc2ccc(Cl)cc2Cl)[C@H](O)[C@@H](O)[C@H]1O` has an MIC (Aeromonas hydrophila) greater than 256 µg/mL, an MIC (Citrobacter freundii [1]) of 64 µg/mL (≈ 142 µM) and an MIC (Cronobacter sakazakii) of 128 µg/mL (≈ 283 µM). The MIC (Klebsiella aerogenes [2]) was 128 µg/mL (≈ 283 µM), the MIC [3] was 32 µg/mL (≈ 70.8 µM) and the MIC (Escherichia coli [4]) was 16 to 64 µg/mL (≈ 35.4 to 142 µM). The MIC (Escherichia coli [5]) was 16 to 64 µg/mL (≈ 35.4 to 142 µM), the MIC (Escherichia coli [6]) was 16 to 64 µg/mL (≈ 35.4 to 142 µM) and the MIC (Escherichia coli [7]) was 16 to 64 µg/mL (≈ 35.4 to 142 µM). It also gave an MIC (Escherichia coli [8]) of 16 to 64 µg/mL (≈ 35.4 to 142 µM), an MIC (Escherichia coli [9]) of 16 to 64 µg/mL (≈ 35.4 to 142 µM) and an MIC (Escherichia coli [10]) of 16 to 64 µg/mL (≈ 35.4 to 142 µM). It also gave an MIC (Escherichia coli [11]) of 16 to 64 µg/mL (≈ 35.4 to 142 µM), an MIC (Escherichia hermannii) of 32 µg/mL (≈ 70.8 µM) and an MIC (Hafnia alvei) of 16 µg/mL (≈ 35.4 µM). The MIC (Klebsiella aerogenes [12]) was 32 µg/mL (≈ 70.8 µM), the MIC (Klebsiella pneumoniae [13]) was 1 µg/mL (≈ 2.21 µM) and the MIC (Proteus mirabilis) was 32 µg/mL (≈ 70.8 µM). The MIC (Proteus vulgaris) was 64 µg/mL (≈ 142 µM), the MIC (Pseudomonas aeruginosa) was greater than 256 µg/mL and the MIC (Klebsiella pneumoniae [14]) was 1 µg/mL (≈ 2.21 µM). It also gave an MIC (Citrobacter freundii [15]) of 64 µg/mL (≈ 142 µM), an MIC (Serratia marcescens) greater than 256 µg/mL and an MIC (Bacillus cereus) greater than 256 µg/mL. The MIC (Bacillus subtilis) was 256 µg/mL (≈ 567 µM), the MIC (Enterococcus faecalis [16]) was greater than 256 µg/mL and the MIC (Enterococcus faecalis [17]) was greater than 256 µg/mL. For the same molecule, the MIC (Enterococcus faecium) was greater than 256 µg/mL.
